Activity calls are given as the source filed them. The rule behind the calls is not given here.
Columns and labels:
[1] = Solubility of the compound in water; format: physicochemical; conditions: buffer
[2] = system: Cellular tumor antigen p53 (Homo sapiens), P04637 [Y220C]; experiment: Binding affinity to p53 Y220C mutant (unknown origin) assessed as change in melting temperature at 250 uM
[3] = target: T1, Cellular tumor antigen p53 (Homo sapiens, UniProt P04637, Y220C); experiment: Binding affinity to p53 Y220C mutant (unknown origin)
[4] = target: T1, Cellular tumor antigen p53; experiment: Binding affinity to N-terminal His6-tagged p53 DNA binding domain Y220C mutant (94 to 312 residues) (unknown origin) expressed in Escherichia coli C41 by ITC
[5] = system: Cellular tumor antigen p53 (Homo sapiens), P04637 [Y220C]; experiment: Binding affinity to p53 Y220C mutant (unknown origin) assessed as change in melting temperature at 1 mM
Huh-7 [6] = experiment: Antiproliferative activity against p53 Y220C mutant knockout human HuH7 cells up to 120 uM after 72 hrs by CellTiter-Glo assay; format: functional, cell-based
[7] = system: Cellular tumor antigen p53 (Homo sapiens), P04637 [Y220C]; experiment: Binding affinity to p53 Y220C mutant (unknown origin) assessed as change in melting temperature
Huh-7 [8] = experiment: Antiproliferative activity against human HuH7 cells harboring p53 Y220C mutant after 72 hrs by CellTiter-Glo assay; format: functional, cell-based; conditions: Huh-7, 72 h
Procedure, shortened: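 Cells were exposed to compound for 72 h and viability read by CellTiter-Fluor or CellTiter-Glo 2.0. Quadruplicate technical replicates, normalized to blank (viability = 1) and no-cell (viability = 0) controls. Confirmed in at least 2 independent biological replicates. IC50 derived from the dose-response data.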

CN(C)CCNC(=O)c1cc(I)c(-n2cccc2)c(I)c1O
solubility [1]: Insoluble

O=C(O)c1cc(I)c(-n2cccc2)c(I)c1O
ΔTm [2]: 1.8 °C
Kd [3]: 21 µM
solubility [1]: Soluble
Kd [4]: 21 µM

CCN(CC)c1nc2c(C(=O)OC)c(O)c(I)c(-n3cccc3)c2s1
solubility [1]: Insoluble

COC(=O)c1cc(I)c(-n2cccc2)c(I)c1O
solubility [1]: Insoluble

O=C(O)c1cc(I)cc(I)c1O
ΔTm [5]: 0.6 °C
Kd [3]: 820 µM
solubility [1]: Soluble

CNC(=O)c1cc(I)c(-n2cccc2)c(I)c1O
solubility [1]: Insoluble

CCN(CC)c1nc2c(C(=O)O)c(O)c(I)c(-n3cccc3)c2s1
Activity (Huh-7 [6]): inactive

CCN(CC)C1CCN(Cc2cc(C#CCNc3ccccc3)cc(I)c2O)CC1
ΔTm [7]: 4 °C

CCCSc1cc(C(=O)O)c(O)c(I)c1-n1cccc1
IC50 (Huh-7 [8]): 150 µM

Source: ChEMBL document CHEMBL4152234, “Aminobenzothiazole derivatives stabilize the thermolabile p53 cancer mutant Y220C and show anticancer activity in p53-Y220C cell lines” (Eur J Med Chem, 2018)
